This note sets out measurements from PubChem BioAssay.

Experiment [1] is described as follows: Brca1-Bard1 BiLC signal decrease – luminescence, single concentration, counter-screen for Mdm2/MdmX interaction inhibitor project, confirmation (AID 504668). To be noted: Brca1/Bard1 bimolecular luciferase complementation counterscreen, at 8 µM, stronger effect = higher value.
The target of experiment [2] is Tumor necrosis factor receptor superfamily member 10B (Homo sapiens) (UniProt O14763). Kind of experiment: viability loss of caspase-8 NB7 cells with TRAIL – with/without TRAIL, luminescence panel, confirmation (AID 651596; in the data active means activity above about 50%). The conditions noted are these: NB7 neuroblastoma + caspase-8, TRAIL sensitization, NB7 Caspase-8, with TRAIL, mean of runs, at 10 µM, stronger effect = higher value.
Chain of Tumor necrosis factor receptor superfamily member 10B (Homo sapiens) (O14763 whole entry, looked up): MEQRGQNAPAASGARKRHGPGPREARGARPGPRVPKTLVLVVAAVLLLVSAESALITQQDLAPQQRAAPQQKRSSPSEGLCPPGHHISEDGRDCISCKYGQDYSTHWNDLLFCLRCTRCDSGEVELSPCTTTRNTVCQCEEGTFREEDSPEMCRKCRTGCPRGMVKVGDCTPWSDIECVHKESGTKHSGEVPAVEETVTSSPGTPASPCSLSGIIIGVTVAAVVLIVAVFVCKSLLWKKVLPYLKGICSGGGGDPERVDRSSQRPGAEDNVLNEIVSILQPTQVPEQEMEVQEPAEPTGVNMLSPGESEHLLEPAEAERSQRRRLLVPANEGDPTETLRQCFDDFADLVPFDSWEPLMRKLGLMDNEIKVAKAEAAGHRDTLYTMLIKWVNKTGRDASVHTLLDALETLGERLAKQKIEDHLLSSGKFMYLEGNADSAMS

Experiment in experiment [3]: as above
The conditions noted are these: NB7 neuroblastoma + caspase-8, without TRAIL, NB7 Caspase-8, without TRAIL, mean of runs, at 10 µM.

A short description of experiment [4]: HIF-2a driven luciferase blockers, single dose – luminescence, 786-0 RCC cells, confirmation (AID 651580;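 active means mean inhibition across four replicates of at least 40 percent at the single tested concentration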). The conditions noted are these: HIF-2a luciferase reporter luminescence, overnight, at 18.8 µM, stronger effect = higher value.
The nature of experiment [5]: HIF-1a luciferase reporter signal reduction – MiaPaCa-2 cells, single concentration, counter-screen for HIF-2a inhibitor project, confirmation (AID 651589;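 active means mean inhibition of the reporter signal across four replicates at the single tested dose of 50% or more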). To be noted: MiaPaCa-2 HIF-1a luciferase reporter, desferoxamine, overnight; at 18.8 µM; stronger effect = higher value.
In experiment [6] the target is Carboxy-terminal domain RNA polymerase II polypeptide A small phosphatase 1 (Homo sapiens) (UniProt Q9GZU7). Put plainly: SCP1 melting temperature change from compounds – biophysical, differential scanning fluorimetry, orthogonal assay for Scp-1 inhibitor project, confirmation (AID 540329;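 active means substances whose mean melting-temperature shift, as a percentage of the reference inhibitor's shift, reaches about 5.3%, limit read from the data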;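 further: 0% = Tm of DMSO wells and 100% = Tm with sodium orthovanadate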). The conditions noted are these: Recombinant SCP1, Sypro Orange thermal shift Tm; at 40 µM; stronger effect = higher value. The method in brief:
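Test system: human Scp-1 phosphatase catalytic domain, residues 76-261. Input: Scp-1 from 10 µM stock. Incubation: Heating 20-95 °C, 0.03 °C/s ramp. Control set: vanadate reference. Buffer or medium: Tris acetate buffer at pH 5.5, with MgCl2 and Tween-20. Detection: differential scanning fluorimetry.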

Some of the results follow. The source made the active and inactive calls. Unless noted, how the calls were made is not given here.

Chain of Carboxy-terminal domain RNA polymerase II polypeptide A small phosphatase 1 (Homo sapiens) (Q9GZU7 76-261 limits assumed): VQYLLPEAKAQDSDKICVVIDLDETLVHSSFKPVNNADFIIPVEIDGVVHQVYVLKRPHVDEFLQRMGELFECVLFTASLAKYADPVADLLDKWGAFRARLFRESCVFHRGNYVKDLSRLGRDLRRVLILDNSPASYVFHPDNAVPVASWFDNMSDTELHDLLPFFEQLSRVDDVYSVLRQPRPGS

Regarding `CN(C)CCCNC(=O)c1ccc(-c2nc(-c3ccc(Cl)cc3)cs2)cc1`, the inhibition in experiment [1] is 28.3% (active). Also, the activity was determined as 95.2% in experiment [2] and 97.6% in experiment [3].
Consider `O=C(Nc1ccc(OCC(F)(F)C(F)F)c(C(F)(F)F)c1)c1ccccc1O`, for which, in experiment [1], the inhibition is 28.2% (active). For the same compound, the activity in experiment [2] came out at 67.8%; in experiment [3], 68%.
Regarding `N#Cc1nc(NCC(F)F)nc(Nc2cc(F)cc(F)c2)n1`, in experiment [1], the inhibition was 28% (active). The activity in experiment [2] is 63.2%; in experiment [3], 71.3%.
Turning to `Cc1ccc(-c2nn(C(C)(C)C)c3ncnc(N)c23)cc1`, the figures for the inhibition in experiment [1], in experiment [4] and in experiment [5] were 30.7% (active), 70.1% (active) and 93.8% (active), respectively.
With `O=C(/C=C/c1ccccc1)NC(NC(=S)Nc1ccc(Cl)cc1)C(Cl)(Cl)Cl` (stereo not drawn), the inhibition in experiment [1] was 23.7% (active). Besides, the activity in experiment [2] is 37.1%; in experiment [3] it was 30.2%.
On to `Cc1ccc2sc(N(CCCN(C)C)C(=O)CCS(=O)(=O)c3ccccc3)nc2c1C`, for which the inhibition in experiment [1] is 29.9% (active). Also, the activity in experiment [2] turned out to be 62%; in experiment [3], 93%.
In the same order, the values of `CC(NC(=O)Nc1nnc(C(F)(F)F)s1)(C(F)(F)F)C(F)(F)F` are 32.9% (active), 43.9% and 43.1%.
In the same order, the values of `NC(=O)c1oc2ccccc2c1NC(=O)c1ccc([N+](=O)[O-])o1` are 31.8% (active), 69.1% and 96.5%.
`COC(=O)C1=C(C)N(Cc2ccccc2)C(=NCC(C)C)N[C@H]1c1cccc(C(F)(F)F)c1`: the inhibition in experiment [1] was 26.2% (active). Moreover, the activity in experiment [2] is 25.1%; in experiment [3], 6.62%.
For the compound `Cc1ccc2nc(/C(C#N)=C\c3ccc([N+](=O)[O-])o3)[nH]c2c1`, in experiment [1], the inhibition was 29.9% (active). Moreover, the activity in experiment [2] was determined as 95.6%; in experiment [3], 99%.
Turning to `CCCCn1c(CCl)nc2cc(S(=O)(=O)N3CCOCC3)ccc21`, the inhibition in experiment [1] was 30.4% (active). Besides, the activity is 92.6% in experiment [2] and 76.2% in experiment [3].
On to `COC(=O)c1sc(NC(=O)c2cc(-c3ccccc3)nc3ccccc23)c(C#N)c1C`, for which the inhibition in experiment [1] is 35.4% (active). Further, the activity in experiment [2] was found to be 52.7%; in experiment [3], 39.1%.
For `COc1ccc(NC(=O)c2nc(S(=O)(=O)Cc3cccc(C)c3)ncc2Cl)c(OC)c1` the same measures were 23.1% (active), 30% and 66.4%.
For `CC(C)(C)c1ccc(C(=O)O/N=C(\N)c2ccccc2)cc1` the same measures were 23.3% (active), 99.4% and 99.6%.
In the same order, the values of `O=C(Nc1ccc(OC(F)F)cc1)Nc1cccc(C(F)(F)F)c1` are 24.4% (active), 85.3% and 69.6%.
For the compound `CC(=O)Nc1ccc(NC2=Nc3ccccc3N3C2=Nc2c(c(C)nn2-c2ccccc2)C3c2ccccc2)cc1` (stereo not drawn), the inhibition in experiment [1] was 32.1% (active). Moreover, the activity amounted to 89.4% in experiment [2] and 73.6% in experiment [3].
Consider `O=C(CSc1ccccn1)Nc1nonc1[N+](=O)[O-]`, for which, in experiment [1], the inhibition is 29.3% (active). Also, the activity in experiment [2] is 30.1%; in experiment [3], 58.2%.
On to `Cc1ccc(C)c(C(=O)Cn2ncc(Cl)c(Cl)c2=O)c1`, for which the inhibition in experiment [1] is 31.7% (active). Moreover, the activity turned out to be 99.7% in experiment [2] and 99.3% in experiment [3].
For `CC1CCc2c(sc3nc(C(C)(C)C)nc(N4CCN(C(=O)CCl)CC4)c23)C1` (stereo not drawn) the same measures were 34.8% (active), 98.8% and 99.2%.
For `Cn1c(N)c(C(=O)COC(=O)c2ccccc2C(=O)c2ccc(Cl)c([N+](=O)[O-])c2)c(=O)n(C)c1=O` the same measures were 26.2% (active), 98.5% and 99%.
As for `CCCCC(O)(CCCC)C(=O)NN(C(=O)CCl)c1ccccc1`, the inhibition in experiment [1] was 34% (active). For the same compound, the activity was 92.2% in experiment [2] and 95.7% in experiment [3].
Turning to `CC(C)(C)c1ccc(C2CC2C(=O)N/N=C\c2ccc[nH]2)cc1` (stereo not drawn), the inhibition in experiment [1] is 30.5% (active). Moreover, the activity in experiment [2] turned out to be 79.5%; in experiment [3], 96.8%.
Turning to `CCCCCCCC[n+]1cccc2c3ccccc3ccc21`, in experiment [1], the inhibition was 23.3% (active). Moreover, the activity in experiment [2] was 74.7%; in experiment [3], 63.9%.
In the case of `COc1cccc(N2CCN(c3ncnc4c3cnn4-c3ccc(C)cc3C)CC2)c1`, in experiment [1], the inhibition was 28% (active). For the same compound, the activity was found to be 97.8% in experiment [2] and 96% in experiment [3].
For the compound `C(=N\Nc1nncc2ccccc12)/c1ccccn1`, the inhibition in experiment [1] is 29.9% (active). Further, the activity in experiment [2] turned out to be 78.7%; in experiment [3], 80.2%.
Turning to `O=C(CCl)N(C/C=C/c1ccccc1)c1ccc2c(c1)OCCO2`, the inhibition in experiment [1] was 26.4% (active). Moreover, the activity in experiment [2] is 97.8%; in experiment [3], 94%.
On to `CN(c1ccccc1)S(=O)(=O)c1ccc(Cl)c(C(=O)OCC(=O)NCc2ccco2)c1`, for which, in experiment [6], the thermal shift relative to vanadate control was -14.8% (inactive).
Regarding `O=C(NNC(=O)c1ccc2ccccc2c1)c1ccc(Cl)cc1`, the thermal shift relative to vanadate control in experiment [6] was -19.4% (inactive).
Turning to `CCCCCCCNC(=O)C1(CC2CC(c3ccc(Cl)cc3)=NO2)CCNCC1` (stereo not drawn), the inhibition in experiment [1] was 25.4% (active). Moreover, the figures for the activity in experiment [2] and in experiment [3] were 41.9% and 93.1%, respectively.
